Experimental data as given in ChEMBL document CHEMBL1123346, “Pyrimidinones. 3. N-substituted 6-phenylpyrimidinones and pyrimidinediones with diuretic/hypotensive and antiinflammatory activity” (J Med Chem, 1986).

Tests used:
Rattus norvegicus [1] = assay: Blood pressure change in rats after oral administration of 50 mg/kg dose after 4 hours; assay type: functional
In short: (§1)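 Restrained female Sprague–Dawley rats with indwelling aortic cannulas exteriorized at the nape; direct arterial pressure via transducer, mean pressure by electrical integration of phasic pressure. Readings before and 4 and 24 h after oral dosing (carboxymethylcellulose suspension, 10 mL/kg). Value is change in mean arterial pressure, averaged over two animals.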

[2] = Sodium salt excretion in conscious rat at the dose of 100 mg/kg expressed as urinary excretion in treated rats/urinary excretion in control rats; assay type: ADME, organism-based, Urine; design: dose 100 mg/kg; details: in vivo
In short: (§2)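 Male rats (~160 g) fasted 24 h, water withheld 1.5 h; oral gavage of compound (0.3-100 mg/kg) in 25 mL/kg saline with 0.5% carboxymethylcellulose; 5 h urine collection in metabolism cages. Urine volume, Na+ and K+ (flame photometry) expressed as treated/control excretion ratio.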

Rattus norvegicus [3] = assay: Compound was tested for urinary volume excretion in conscious rat at the dose of 10 mg/kg expressed as urinary excretion in treated rats/urinary excretion in control rats; assay type: ADME, organism-based, Urine; design: dose 10 mg/kg; details: in vivo; in short: as §2
[4] = Potassium salt excretion in conscious rat at the dose of 0.3 mg/kg expressed as urinary excretion in treated rats/urinary excretion in control rats; assay type: ADME, organism-based, Urine; design: dose 0.3 mg/kg; details: in vivo; in short: as §2
[5] = Potassium salt excretion in conscious rat at the dose of 30 mg/kg expressed as urinary excretion in treated rats/urinary excretion in control rats; assay type: ADME, organism-based, Urine; design: dose 30 mg/kg; details: in vivo; in short: as §2
[6] = Sodium salt excretion in conscious rat at the dose of 0.3 mg/kg expressed as urinary excretion in treated rats/urinary excretion in control rats; assay type: ADME, organism-based, Urine; design: dose 0.3 mg/kg; details: in vivo; in short: as §2
Rattus norvegicus [7] = assay: Compound was tested for urinary volume excretion in conscious rat at the dose of 3.0 mg/kg expressed as urinary excretion in treated rats/urinary excretion in control rats; assay type: ADME, organism-based, Urine; design: dose 3 mg/kg; details: in vivo; in short: as §2
Rattus norvegicus [8] = assay: Compound was tested for urinary volume excretion in conscious rat at the dose of 0.3 mg/kg expressed as urinary excretion in treated rats/urinary excretion in control rats; assay type: ADME, organism-based, Urine; design: dose 0.3 mg/kg; details: in vivo; in short: as §2
Rattus norvegicus [9] = assay: Compound was tested for urinary volume excretion in conscious rat at the dose of 100 mg/kg expressed as urinary excretion in treated rats/urinary excretion in control rats; assay type: ADME, organism-based, Urine; design: dose 100 mg/kg; details: in vivo; in short: as §2
Rattus norvegicus [10] = species on record: Rattus norvegicus; assay: Diuretic activity in rats; assay type: functional, Urine
In short: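 Male rats (~160 g) fasted 24 h, water withheld 1.5 h, both withheld during test. Gavage 25 mL/kg 0.9% saline with 0.5% carboxymethylcellulose containing compound at 40 mg/kg; urine collected 5 h in metabolism cages. Two-stage test, T/C urine volume per stage; active if product of stage T/Cs ≥3.34.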

Rattus norvegicus [11] = assay: Compound was tested for inhibition of RPAR administered perorally at 25 mg/kg dose; assay type: functional; details: route oral
In short: (§3)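 Male Wistar rats (180-200 g), 5-10/group, dosed orally (water with Tween-80 suspension) 1 h before iv sensitization with 1 mg bovine serum albumin; 24-h fasted. 60 min later subplantar challenge with 200 µg anti-BSA in left hindpaw. Paw swelling by mercury displacement plethysmography at 2 h post-challenge.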

[12] = Potassium salt excretion in conscious rat at the dose of 10 mg/kg expressed as urinary excretion in treated rats/urinary excretion in control rats; assay type: ADME, organism-based, Urine; design: dose 10 mg/kg; details: in vivo; in short: as §2
Rattus norvegicus [13] = assay: Compound was tested for urinary volume excretion in conscious rat at the dose of 1.0 mg/kg expressed as urinary excretion in treated rats/urinary excretion in control rats; assay type: ADME, organism-based, Urine; design: dose 1 mg/kg; details: in vivo; in short: as §2
[14] = Potassium salt excretion in conscious rat at the dose of 1.0 mg/kg expressed as urinary excretion in treated rats/urinary excretion in control rats; assay type: ADME, organism-based, Urine; design: dose 1 mg/kg; details: in vivo; in short: as §2
[15] = Potassium salt excretion in conscious rat at the dose of 100 mg/kg expressed as urinary excretion in treated rats/urinary excretion in control rats; assay type: ADME, organism-based, Urine; design: dose 100 mg/kg; details: in vivo; in short: as §2
[16] = Potassium salt excretion in conscious rat at the dose of 3.0 mg/kg expressed as urinary excretion in treated rats/urinary excretion in control rats; assay type: ADME, organism-based, Urine; design: dose 3 mg/kg; details: in vivo; in short: as §2
Rattus norvegicus [17] = assay: Compound was tested for inhibition of RPAR administered perorally at 100 mg/kg dose; assay type: functional; details: route oral; in short: as §3
[18] = Sodium salt excretion in conscious rat at the dose of 30 mg/kg expressed as urinary excretion in treated rats/urinary excretion in control rats; assay type: ADME, organism-based, Urine; design: dose 30 mg/kg; details: in vivo; in short: as §2
Rattus norvegicus [19] = assay: Compound was tested for inhibition of RPAR administered perorally at 50 mg/kg dose; assay type: functional; details: route oral; in short: as §3
[20] = Sodium salt excretion in conscious rat at the dose of 10 mg/kg expressed as urinary excretion in treated rats/urinary excretion in control rats; assay type: ADME, organism-based, Urine; design: dose 10 mg/kg; details: in vivo; in short: as §2
[21] = Sodium salt excretion in conscious rat at the dose of 3.0 mg/kg expressed as urinary excretion in treated rats/urinary excretion in control rats; assay type: ADME, organism-based, Urine; design: dose 3 mg/kg; details: in vivo; in short: as §2
Rattus norvegicus [22] = assay: Compound was tested for urinary volume excretion in conscious rat at the dose of 30 mg/kg expressed as urinary excretion in treated rats/urinary excretion in control rats; assay type: ADME, organism-based, Urine; design: dose 30 mg/kg; details: in vivo; in short: as §2
Rattus norvegicus [23] = assay: Blood pressure change in rats after oral administration of 50 mg/kg dose after 24 hours; assay type: functional; in short: as §1
[24] = Sodium salt excretion in conscious rat at the dose of 1.0 mg/kg expressed as urinary excretion in treated rats/urinary excretion in control rats; assay type: ADME, organism-based, Urine; design: dose 1 mg/kg; details: in vivo; in short: as §2

In the case of `Cn1c(N)nc(-c2ccccc2)c(Br)c1=O`, the MABP change (Rattus norvegicus [1]) is reported as -12 mmHg, the “Na+ excretion” value [2] is reported as 2.8 and the Urinary volume (Rattus norvegicus [3]) is reported as 2.3. The “K+ excretion” value [4] was 1.1, the “K+ excretion” value [5] was 2.2 and the “Na+ excretion” value [6] was 1. For the same molecule, the Urinary volume (Rattus norvegicus [7]) was 1.4, the Urinary volume (Rattus norvegicus [8]) was 1 and the Urinary volume (Rattus norvegicus [9]) was 2.8. The Diuretic activity (Rattus norvegicus [10]) was 5.52, the inhibition in vivo at 25 mg/kg (Rattus norvegicus [11]) was 36% and the “K+ excretion” value [12] was 1.7. For the same molecule, the Urinary volume (Rattus norvegicus [13]) was 0.9, the “K+ excretion” value [14] was 1 and the “K+ excretion” value [15] was 2.2. The “K+ excretion” value [16] was 1.3, the inhibition in vivo at 100 mg/kg (Rattus norvegicus [17]) was 74% and the “Na+ excretion” value [18] was 2.5. The inhibition in vivo at 50 mg/kg (Rattus norvegicus [19]) was 64%, the “Na+ excretion” value [20] was 2.1 and the “Na+ excretion” value [21] was 1.3. The Urinary volume (Rattus norvegicus [22]) was 2.5, the MABP change (Rattus norvegicus [23]) was -7 mmHg and the “Na+ excretion” value [24] was 1.2.
